Assay results as given in ChEMBL document CHEMBL4513216, “Probing the Open Global Health Chemical Diversity Library for Multistage-Active Starting Points for Next-Generation Antimalarials” (ACS Infect Dis, 2020).

Test: Toxicity liver stage against HepG2, at 10uM
Type: cell-based
Design: test concentration 10 uM, cell line HepG2-A16-CD81EGFP
Conditions: human, HepG2-A16-CD81EGFP cells; read-out: INHIBITION
Procedure, shortened: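 Uninfected HepG2-A16-CD81EGFP cells, 3 × 10^3 per well, 1536-well, plated on prespotted compound at 10 μM final, parasite-free screening media added to match infected plates; puromycin 10 μM positive, DMSO 0.5% negative; run in parallel with 48 h PbLuc assay at 37 °C, 5% CO2; viability by CellTiter-Glo luminescence, normalized to controls.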

Structure (SMILES) | cytotoxicity at 10 µM [%]
CO[C@@H]1CN(c2ccccc2)S(=O)(=O)[C@@]12CCN(C(=O)N(C)C)C2 | 10.1
COc1ccc(S(=O)(=O)NCC(O)c2sccc2C)cc1Cl (stereo not given) | 1.17
Cc1nc(C)c(C(=O)N2Cc3ccccc3OCC2Cn2ccnc2)s1 (stereo not given) | 9.21
CC(C)(C)CN1CCCC(c2nccnc2Nc2cnccn2)C1 (stereo not given) | 5.37
CCN(CC)S(=O)(=O)N1C[C@@H](c2ccccc2)[C@H]2[C@H]1CCCCCN2C | -10.4
O=C(Cc1ccccc1F)N1CCCCC1c1ccn2ccnc2n1 (stereo not given) | -3.83
CNc1cccc(C2CCCN(C(=O)c3cscn3)C2)n1 (stereo not given) | -11.3
CCN(CC)C(=O)Cn1c(=O)n(Cc2ccco2)c2ncccc21 | -6.77
CN1CCCCC1c1ncc2c(n1)CCN(Cc1ccccc1Cl)C2 (stereo not given) | -1.67
C[C@H](C(=O)N1Cc2ccccc2CC2(CCCN2C)C1)c1ccccc1 (stereo not given in full) | 6.42
COC(=O)CNC(=O)c1ccn(-c2ccc(Cl)c(Cl)c2)n1 | -8.77
CN1CCN(c2ccc(F)cc2NC(=O)NCc2ccon2)CC1 | -6.84
O=C(Cn1nnn(-c2cccs2)c1=O)N(CC1CCOC1)C1CC1 (stereo not given) | -39.9
O=C(OCC1CCN(c2ccccc2)C1)c1cscn1 (stereo not given) | 1.27
CN(C)c1ccccc1CN1CCCC(N2CCCC2=O)C1 (stereo not given) | -9.13
COC(=O)[C@H](C)NC(=O)c1cnc(Cc2ccc(F)cc2)s1 | -10.9
COc1ccc(-c2nnc(SC(C)C(=O)NC3CCCC3)[nH]2)c(OC)c1 (stereo not given) | 36.4
Cn1cc(C(=O)Nc2cccc(Oc3ccncc3)c2)ccc1=O | -1.21
Cc1c(I)cccc1C(=O)NCc1nnc[nH]1 | -2.86
CNC(=O)c1cccc(CNC(C)c2cc(C)ccc2OC(F)F)c1 (stereo not given) | 20.2
COCC(O)CN(C)C(=O)NCc1ccc(-c2ccn[nH]2)cc1 (stereo not given) | 1.81
CC1(c2ccc(Br)cc2)CC(=O)N(CC(N)=O)C1=O (stereo not given) | 2.05
CCSc1ccc(C(C)NC(=O)CNS(C)(=O)=O)cc1 (stereo not given) | 10.4

Structure (SMILES) | cytotoxicity at 10 µM [%]
COc1cccc(C2=CCN(CCN3CCCC3=O)CC2)c1 | -10.6
N#Cc1cc(F)c(NCc2ccc(F)cc2)c(F)c1 | -57
COCc1ccc(CNC(=O)C2=NN(c3ccccc3)C(=O)CN2)cc1 | 26.7
O=C(O)CNc1cc(-c2nccnc2N2CCCC2)c2cc[nH]c2n1 | 4.9
Cc1c[nH]c(CN2CCCCC2CCn2cccn2)c(C)c1=O (stereo not given) | 3.69
CC(C)c1nccc(CN(C)Cc2cnn(-c3ccccc3)c2)n1 | 6.66
CCN1CC(C(=O)N2CCc3cc(C(=O)N(C)C)n(C)c3C2)CCC1=O (stereo not given) | -48.1
CCn1c(CC2CCN(C(=O)c3cc(CC(C)C)on3)CC2)n[nH]c1=O | -2.7
COc1ccccc1N1CCN(C(=O)CCn2nnnc2C)CC1(C)C | 6.48
CN(Cc1ccncc1)Cc1cnn(-c2ccc(F)cc2)c1 | 10
Nc1nc(CNc2ncnc3c2CCN(Cc2ccoc2)CC3)cs1 | 1.63
Fc1ccc(C2CCCCN2Cc2cc(-c3ccccn3)no2)cc1 (stereo not given) | -3.88
O=C(c1cc(-c2cn[nH]c2)nc2ccc(F)cc12)N1CCSCC1 | -0.0178
Cc1nnsc1CN(C)C(=O)CN1CC2(CCNCC2)OC1=O | 11.4
CN(Cc1ccccc1)CC1(O)CCCN(CC(C)(C)C)C1=O (stereo not given) | -12.4
CC(OCC1CC1)C(=O)Nc1ncn(CC(=O)N2CCCCCC2)n1 (stereo not given) | -15.2
Cn1ccnc1C(NCc1csc(Br)c1)c1ccccc1 (stereo not given) | -0.12
CC(NCc1ccccc1Br)c1ccc2[nH]c(=O)[nH]c2c1 (stereo not given) | -6.12
CCc1nccn1-c1cncc(C2CCCN2)n1 (stereo not given) | -6.17
Cc1cccc(N(CC(=O)c2ccccc2)C2=NCCCCC2)c1 | 14.5
CN1CC(=O)N(c2cnn(C)c2)CC12CCN(C(=O)c1ccsc1)C2 (stereo not given) | -1.37
NCC(=O)N1CCCC(c2cncc(Nc3ncccn3)n2)C1 (stereo not given) | 0.848
